Results as given in ChEMBL document CHEMBL1127616, “Synthesis, structural characterization, and antitumor properties of a novel class of large-ring platinum(II) chelate complexes incorporating the cis-1,4-diaminocyclohexane ligand in a unique locked boat conformation” (J Med Chem, 1994).

How the values were obtained:
L1210 [1] = test: Tested for in vivo weight change against murine L1210 Pt-resistant leukemia at the dose of 10 mg/kg per injection in experiment 2; type: functional, organism-based; details: Mus musculus
Outline: (§1)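 Leukemia life-span assays used CD2F1 (Balb/c × DBA/2F1) mice weighing 18–22 g. Cells were inoculated IP on day 0, and compounds in 0.9% saline were given IP, dosed by average cage weight. Weight change is the difference in mean group weight between the last and first treatment days.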

L1210 [2] = test: Tested for the ratio of treated and control against solid tumor murine L1210 leukemia 5.0 mg/kg per injection in experiment 2; T/C; type: functional, organism-based; details: Mus musculus
Outline: (§2)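 Murine leukemia life span assay in CD2F1 (Balb/c × DBA/2F1) mice, 18–22 g, randomized, with IP tumor cell inoculation on day 0. Depending on the model, the inoculum was 1 × 10^4 cells with IP dosing on days 3, 7 and 11, or 1 × 10^6 cells with IP dosing on days 1, 5 and 9. Drug was given in 0.9% saline, mg/kg per injection, by average cage weight. Read-outs were median day of death and %T/C. Mice alive 60 days after treatment counted as cured and were excluded.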

L1210 [3] = test: Tested for the ratio of number of survivors / total number after 60 days at the dose of 4.0 mg/kg per injection against murine L1210 Pt-resistant leukemia in experiment 1; type: functional, organism-based; details: Mus musculus
Outline: (§3)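 CD2F1 (Balb/c × DBA/2F1) mice, 18–22 g, randomized and inoculated IP with counted leukemia cells on day 0, then re-randomized. Three IP treatments, dissolved in 0.9% saline and dosed on average cage weight, with dose in mg/kg per injection across a full toxic-to-ineffective range. Median life span and %T/C were recorded. Survivors at 60 days were counted as cured and excluded from %T/C.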

L1210 [4] = test: Tested for the ratio of treated and control against solid tumor murine L1210 Pt-resistant leukemia 5.0 mg/kg per injection in experiment 2; T/C; type: functional, organism-based; details: Mus musculus; outline: as §2
Mus musculus [5] = test: Tested for the ratio of number of survivors / total number after 60 days at the dose of 10 mg/kg per injection against murine leukemia P388; type: functional, organism-based; outline: as §3
Mus musculus [6] = test: tested for in vivo weight change against murine M5076 sarcoma at the dose of 9.0 mg/kg per injection; type: functional, organism-based
Outline: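 Host weight change in the SC M5076 sarcoma growth delay test in B6C3F1 mice. Drug was given IP in 0.9% saline, mg/kg per injection. Weight change is the maximum treatment-related weight loss.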

Mus musculus [7] = test: Tested for the ratio of number of survivors / total number after 60 days at the dose of 5.0 mg/kg per injection against murine leukemia P388; type: functional, organism-based; outline: as §3
[8] = test system: M5076 sarcoma (Mus musculus); test: Tested for the ratio of treated and control tumor to reach 750 mg against murine solid tumor M5076 sarcoma 4.0 mg/kg per injection
M5076 = test: Tested for net cell kill tumor burden reduction during therapy at the dose 9.0 mg/kg in M5076 sarcoma; type: functional, organism-based; parameters: dose 9 mg/kg; details: Mus musculus
Outline: (§4)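 Solid tumor growth delay assay; B16 melanoma and M5076 sarcoma were run in B6C3F1 (C57BL/6 × C3HF1) mice of 18–22 g. Tumor fragments were implanted SC on day 0, then drug in 0.9% saline was given IP on days 1, 5, 9 or days 3, 7, 11, mg/kg per injection. T − C is the difference in days for treated and control tumors to reach 750 mg. Net log cell kill is tumor burden reduction during therapy. Cured mice were excluded.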

L1210 [9] = test: Tested for median life span against solid tumor L1210 Pt-resistant leukemia at 4.0 mg/kg per injection in experiment 1; type: functional, organism-based; details: Mus musculus
Outline: (§5)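 CD2F1 mice weighing 18–22 g were inoculated IP with leukemia cells on day 0. Compounds in 0.9% saline were given IP in three injections, dosed by average cage weight, over a dose range from toxic to ineffective. Median life span was recorded, with cause of death assessed at necropsy and 60-day survivors counted as cured.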

Mus musculus [10] = test: Tested for median life span against solid tumor P388 leukemia at 5.0 mg/kg per injection; T/C; type: functional, organism-based; outline: as §2
L1210 [11] = test: Tested for median life span against solid tumor L1210 Pt-resistant leukemia at 6.0 mg/kg per injection; type: functional, organism-based; details: Mus musculus; outline: as §5
Mus musculus [12] = test: Tested for median life span against solid tumor P388 leukemia at 10 mg/kg per injection; type: functional, organism-based; outline: as §2
L1210 [13] = test: Tested for in vivo weight change against murine L1210 leukemia at the dose of 6.0 mg/kg per injection in experiment 1; type: functional, organism-based; details: Mus musculus; outline: as §1
L1210 [14] = test: Tested for the ratio of number of survivors / total number after 60 days at the dose of 4.0 mg/kg per injection against murine leukemia L1210 experiment 1; type: functional, organism-based; details: Mus musculus; outline: as §3
L1210 [15] = test: Tested for the ratio of number of survivors / total number after 60 days at the dose of 10 mg/kg per injection against murine leukemia L1210 experiment 2; type: functional, organism-based; details: Mus musculus; outline: as §3
Mus musculus [16] = test: Tested for the ratio of treated and control against solid tumor murine P388 leukemia 10 mg/kg per injection; T/C; type: functional, organism-based; outline: as §2
L1210 [17] = test: Tested for median life span against solid tumor L1210 Pt-resistant leukemia at 10 mg/kg per injection in experiment 2; type: functional, organism-based; details: Mus musculus; outline: as §5
P388 = test: Tested for in vivo weight change against murine P388 leukemia at the dose of 5.0 mg/kg per injection; type: functional, organism-based; details: Mus musculus; outline: as §1
Mus musculus [18] = test: Tested for the ratio of number of survivors / total number after 60 days at the dose of 2.3 mg/kg per injection against murine leukemia P388 experiment 2; type: functional, organism-based; outline: as §3
Mus musculus [19] = test: Tested for the ratio of number of survivors / total number after 60 days at the dose of 3.7 mg/kg per injection against murine leukemia P388 experiment 2; type: functional, organism-based; outline: as §3
Mus musculus [20] = test: Tested for in vivo weight change against murine P388Pt-resistant leukemia at the dose of 3.7 mg/kg per injection; type: functional, organism-based; outline: as §1
Mus musculus [21] = test: Tested for in vivo weight change against murine colon carcinoma at the dose of 2.5 mg/kg per injection; type: functional, organism-based
Mus musculus [22] = test: Tested for net cell kill tumor burden reduction during therapy at the dose 4.0 mg/kg in B16 melanoma; type: functional, organism-based; parameters: dose 4 mg/kg; outline: as §4
L1210 [23] = test: Tested for in vivo weight change against murine L1210 Pt-resistant leukemia at the dose of 3.0 mg/kg per injection in experiment 1; type: functional, organism-based; details: Mus musculus; outline: as §1
Colon carcinoma cell = test: Tested for net cell kill tumor burden reduction during therapy at the dose 2.5 mg/kg in colon carcinoma; type: functional, organism-based; parameters: dose 2.5 mg/kg; details: Mus musculus
L1210 [24] = test: Tested for in vivo weight change against murine L1210 Pt-resistant leukemia at the dose of 1.6 mg/kg per injection in experiment 2; type: functional, organism-based; details: Mus musculus; outline: as §1
L1210 [25] = test: Tested for the ratio of treated and control against solid tumor murine L1210 leukemia 3.0 mg/kg per injection in experiment 1; T/C; type: functional, organism-based; details: Mus musculus; outline: as §2
L1210 [26] = test: Tested for median life span against solid tumor L1210 leukemia at 1.5 mg/kg per injection in experiment 1; type: functional, organism-based; details: Mus musculus; outline: as §5
Mus musculus [27] = test: Tested for in vivo weight change against murine P388 leukemia at the dose of 2.3 mg/kg per injection in experiment 2; type: functional, organism-based; outline: as §1
L1210 [28] = test: Tested for median life span against solid tumor L1210 leukemia at 1.6 mg/kg per injection in experiment 2; type: functional, organism-based; details: Mus musculus; outline: as §5
L1210 [29] = test: Tested for median life span against solid tumor L1210 Pt-resistant leukemia at 1.5 mg/kg per injection in experiment 1; type: functional, organism-based; details: Mus musculus; outline: as §5
L1210 [30] = test: Tested for the ratio of number of survivors / total number after 60 days at the dose of 1.5 mg/kg per injection against murine L1210 Pt-resistant leukemia in experiment 1; type: functional, organism-based; details: Mus musculus; outline: as §3
L1210 [31] = test: Tested for the ratio of treated and control against solid tumor murine L1210 leukemia 1.5 mg/kg per injection in experiment 1; T/C; type: functional, organism-based; details: Mus musculus; outline: as §2

## CISPLATIN
L1210 [1]
  Weight change: -4.8 g
L1210 [2]
  Ratio: 172%
L1210 [3]
  Survivors: 0
L1210 [4]
  Ratio: 107%
Mus musculus [5]
  Survivors: 3
Mus musculus [6]
  Weight change: -5.1 g
Mus musculus [7]
  Survivors: 0
[8]
  T-C: 15.9 days
M5076
  Log net cell kill: 0.8
L1210 [9]
  MLS: 11.1 days
Mus musculus [10]
  T/C: 261%
L1210 [11]
  MLS: 12 days
Mus musculus [12]
  MLS: 9.5 days
L1210 [13]
  Weight change: -1.9 g
L1210 [14]
  Survivors: 1
L1210 [15]
  Survivors: 1
Mus musculus [16]
  T/C: 86%
L1210 [17]
  MLS: 12.4 days
P388
  Weight change: 0.2 g

## [Pt(cis-1,4-dach)CL2]
Mus musculus [18]
  60-day survivors: 0
Mus musculus [19]
  Survivors: 0
Mus musculus [20]
  Weight change: -5.2 g
Mus musculus [21]
  Weight change: -4.2 g
Mus musculus [22]
  Log net cell kill: -0.5
L1210 [23]
  Weight change: -4.3 g
Colon carcinoma cell
  Log net cell kill: -0.4
L1210 [24]
  Weight change: 1.9 g
L1210 [25]
  Ratio: 203%
L1210 [26]
  MLS: 23 days
Mus musculus [27]
  Weight change: -2.2 g
L1210 [28]
  MLS: 21.3 days
L1210 [29]
  MLS: 15.7 days
L1210 [30]
  60-day survivors: 0
L1210 [31]
  Ratio: 217%
